Data on 19 molecules can be found in ChEMBL document CHEMBL1121490, “10-Piperazinyl-4H-theino[3,2-b][1,5]- and -[3,4-b][1,5]benzodiazepines as potential neuroleptics” (J Med Chem, 1980).

A value given as a limit tells only on which side of the number the result lay.

A short description of series [1]: Lethal dose in mice after perorla administration. The class given is toxicity, organism-based. The note with it: mouse, in vivo, po. In short, it runs like this: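 CFW albino mice (19–21 g), groups of three, given oral doses up to 800 mg/kg as solution or suspension. Mortality and gross behavioural changes observed over 48 h; LD50 approximated from the outcome.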

For the next series, the system named is Mus musculus. In words: Hypothermia in mice after perorla administration. It is filed as functional. In short, it runs like this: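 Groups of three CFW mice were dosed orally. Rectal temperature was taken 15 min, 2.5 h and 5 h after dosing. Mean changes from each group's mean initial temperature were summed as a "temperature index". ED_min is the minimum dose (mg/kg) giving an index at least 5 lower than the control group.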

Series [2] concerns Rattus norvegicus. The experiment in a line: Compound was evaluated for its ability to block conditioned avoidance response (CAR) in rats; Dose administered perorally is 50 mg/kg; 26-30% block. The note with it: route oral. The class given is functional.
Series [3] has as its system Rattus norvegicus. The experiment in a line: compound was evaluated for its ability to produce catalepsy activity in rats; Dose administered perorally is 50 mg/kg. The class given is functional. Particulars: route oral. In short, it runs like this: (§1)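 Groups of eight Lilly Wistar rats (180–190 g) were dosed orally and checked at 0.5, 1, 1.5, 2, 3, 4 and 5 h. Front paws were placed on a 1.5-cm rod 7 cm above the table, and posture was timed up to 20 min. Release within 10 s counted as noncataleptic. Each rat was scored 0–5 by hold time. Maximum scores per animal were summed, giving a group maximum of 40.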

The test system of series [4] is Rattus norvegicus. In words: Compound was evaluated for its ability to block conditioned avoidance response (CAR) in rats; Dose administered perorally is 50 mg/kg; no significant block 0-25%. It is filed as functional. Particulars: route oral.
The subject of series [5] is Rattus norvegicus. The experiment in a line: Compound was evaluated for its ability to block conditioned avoidance response (CAR) in rats; Dose administered perorally is 40 mg/kg; no significant block 0-25%. Particulars: route oral. It is filed as functional.
For series [6], the system named is Rattus norvegicus. The experiment in a line: Compound was evaluated for its ability to block conditioned avoidance response (CAR) in rats; Dose administered perorally is 50 mg/kg; 31-50% block. The class given is functional. The note with it: route oral.
Series [7] deals with Rattus norvegicus. In words: Compound was evaluated for its ability to block conditioned avoidance response (CAR) in rats; Dose administered perorally is 20 mg/kg; 51-75% block. The note with it: route oral. It is filed as functional. The essentials: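 Lilly Wistar rats (120–130 g) trained in a shuttle box to cross on a 5-s buzzer; failure to respond within 1 s of its end gave a mild shock. Only high responders used. Groups of five dosed orally 1 h 50 min before test; 10-min habituation, then 20-min session. Blockade = shocks received as % of stimuli presented.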

For series [8], the system named is Rattus norvegicus. The experiment in a line: compound was evaluated for its ability to produce catalepsy activity in rats; Dose administered perorally is 20 mg/kg. The note with it: route oral. The class given is functional. The essentials: as §1

Broadly, the LD50 is the dose at which mortality reaches 50%. Lower therefore signals greater toxicity. In turn, `CN1CCN(c2cccc3c2N=C2SC=CC2N=C3)CC1` (stereo not drawn) had an LD50 in [1] above 50 mg/kg. This molecule also returned an EDmin with Mus musculus above 50 mg/kg.
Regarding `COc1ccc2c(c1)N=C(N1CCN(C)CC1)c1cscc1N2`, the Activity with Rattus norvegicus [2] and with Rattus norvegicus [3] was 1 in each case. In series [1], this molecule yielded an LD50 of 200 mg/kg. The molecule also yielded an EDmin in the series on Mus musculus of 50 mg/kg.
Take `Clc1cc2c(cc1Cl)Nc1cscc1C(N1CCNCC1)=N2`: the Activity in the series with Rattus norvegicus [4] and with Rattus norvegicus [3] was 0 throughout. Also, in [1], the LD50 was above 800 mg/kg. Further, the EDmin in the series with Mus musculus is 200 mg/kg.
As for `OCCCN1CCN(C2=Nc3ccccc3Nc3cscc32)CC1`, the Activity in the series with Rattus norvegicus [2] is 1. In addition, the LD50 in series [1] was above 400 mg/kg. In addition, in the series on Mus musculus, the EDmin is above 400 mg/kg.
In the case of `Clc1ccc2c(c1)N=C(N1CCNCC1)c1cscc1N2`, the Activity in the series with Rattus norvegicus [4] and with Rattus norvegicus [3] was 0 throughout. For the same molecule, the LD50 in series [1] was above 400 mg/kg. Besides, the EDmin in the series on Mus musculus was 25 mg/kg.
For `c1ccc2c(c1)N=C(N1CCNCC1)c1cscc1N2`, the figures for the Activity with Rattus norvegicus [4] and in the series with Rattus norvegicus [3] were 0 and 1, respectively. The same molecule returned a median lethal dose (LD50) in [1] above 400 mg/kg. In the series on Mus musculus, this molecule had an EDmin of 50 mg/kg.
In the case of `CCOC(=O)N1CCN(C2=Nc3cc(F)ccc3Nc3ccsc32)CC1`, the Activity in the series with Rattus norvegicus [2] is listed as 1. For the same molecule, the 50% lethal dose (LD50) in series [1] was above 800 mg/kg. The molecule also registered an EDmin with Mus musculus above 800 mg/kg.
Take `Fc1ccc2c(c1)N=C(N1CCNCC1)c1cscc1N2`: the Activity in the series with Rattus norvegicus [4] and in the series with Rattus norvegicus [3] was 0 in each case. In [1], this molecule came in with an LD50 of 600 mg/kg. In the series with Mus musculus, this molecule gave an EDmin of 100 mg/kg.
For `O=CN1CCN(C2=Nc3ccccc3N(C=O)c3cscc32)CC1`, the Activity in the series on Rattus norvegicus [4] is 0. In series [1], the median lethal dose (LD50) was 400 mg/kg. Also, the EDmin with Mus musculus was determined as 200 mg/kg.
In the case of `CN1CCN(C2=Nc3ccc(C(F)(F)F)cc3Nc3cscc32)CC1`, the Activity with Rattus norvegicus [4] and with Rattus norvegicus [3] was 0 each time. In addition, in series [1], the median lethal dose (LD50) came to 600 mg/kg. In addition, the EDmin in the series with Mus musculus is 100 mg/kg.
`Fc1ccc2c(c1)N=C(N1CCN(Cc3ccccc3)CC1)c1sccc1N2` returned an Activity in the series on Rattus norvegicus [4] of 0. In addition, the LD50 in series [1] is above 400 mg/kg. This molecule also gave an EDmin in the series on Mus musculus of 100 mg/kg.
Take `OCCCN1CCN(C2=Nc3cc(F)ccc3Nc3ccsc32)CC1`: the Activity in the series with Rattus norvegicus [5] and with Rattus norvegicus [3] was 0 throughout. This molecule registered a median lethal dose (LD50) in series [1] above 400 mg/kg. Moreover, the EDmin with Mus musculus was determined as 200 mg/kg.
Regarding `Fc1ccc2c(c1)N=C(N1CCNCC1)c1sccc1N2`, the values for the Activity with Rattus norvegicus [6] and in the series with Rattus norvegicus [3] were 2 and 1, respectively. The molecule also had an LD50 in series [1] of 400 mg/kg. Besides, in the series with Mus musculus, the EDmin came out at 50 mg/kg.
In turn, `c1ccc(CN2CCN(C3=Nc4ccccc4Nc4cscc43)CC2)cc1` showed an Activity in the series with Rattus norvegicus [4] of 0. In series [1], this molecule returned an LD50 of 800 mg/kg. In the series with Mus musculus, this molecule gave an EDmin of 800 mg/kg.
As to `OCCN1CCN(CC/C=C2\c3ccccc3Sc3ccc(C(F)(F)F)cc32)CC1` [E-FLUPENTIXOL], the Activity in the series on Rattus norvegicus [2] amounted to 1; in the series with Rattus norvegicus [3], 0. The same molecule registered an LD50 in series [1] above 400 mg/kg. This molecule registered an EDmin in the series on Mus musculus above 400 mg/kg.
Consider `CN1CCN(C2=Nc3cc(F)ccc3Nc3ccsc32)CC1`, for which, in series [1], the LD50 is above 25 mg/kg. For the same molecule, the Activity was 3 in the series with Rattus norvegicus [7] and 2 in the series on Rattus norvegicus [8]. In addition, the EDmin in the series with Mus musculus stood at 12.5 mg/kg.
For `OCCN1CCN(C2=Nc3cc(F)ccc3Nc3ccsc32)CC1`, the Activity was found to be 2 in the series on Rattus norvegicus [6] and 0 in the series with Rattus norvegicus [3]. Further, the 50% lethal dose (LD50) in series [1] was above 400 mg/kg. The same molecule gave an EDmin with Mus musculus of 25 mg/kg.
Taken in the same sequence, the figures for `CN1CCN(C2=Nc3ccccc3N(C)c3cscc32)CC1` were 2, 0, 150 mg/kg and 25 mg/kg.
In turn, `c1ccc(CN2CCN(C3=Nc4ccccc4Nc4ccsc43)CC2)cc1` showed an Activity with Rattus norvegicus [4] of 0. In series [1], this molecule had an LD50 above 400 mg/kg. This molecule registered an EDmin in the series with Mus musculus of 200 mg/kg.
